Experiment [1] has as its system breast cancer (MCF-7) cell line. Description: MTT cytotoxicity assay on MCF-7 cells. It counts as cell-based, human.
Experiment [2] deals with breast epithelial (MCF10A) cell line. Briefly: MTT cytotoxicity assay on MCF10A cells. Type of experiment: cell-based. Particulars: Homo sapiens, MCF-10A, read-out: IC50 (μg mL^−1) ± SD against MCF-10A. The method in brief: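 Mycoplasma-free MCF-10A cells, run in triplicate, were exposed to increasing doses of test compound, with 5-fluorouracil as positive control. MTT was added for 4 h, formazan was dissolved in DMSO, and absorbance was read at 570 and 630 nm. Viability = (A − A0)/(ANC − A0), using mean absorbances of treated, blank and cells-only wells. IC50 was derived from viability.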
On the technique in general: Formazan colour is commonly taken as a measure of viable cells.

A further experiment deals with breast cancer cells. To be noted: cited from earlier work.

Structures are written as SMILES. In brackets after ≈: the same amount, converted by molar mass. Like-named read-outs stand apart in the source and are kept apart here.

For the compound `O=c1[nH]cc(F)c(=O)[nH]1` [5-FU, 5-fluorouracil, reference compound], the IC50 (as a rule, the concentration that inhibits the measured activity by half) was found to be 28.3 ± 1.89 µg/mL (≈ 218 µM) in experiment [1] (Homo sapiens, MCF7, read-out: IC50 (μg mL^−1) ± SD against MCF-7) and 41 ± 1.89 µg/mL (≈ 315 µM) in experiment [2]. Further, the “Selectivity index (SI)” value in experiment [1] (cancer MCF-7 cells over healthy MCF10A cells) is recorded as 1.45.

On to `N.N.O=C([O-])C1(C(=O)[O-])CCC1.[Pt+2]` [Carboplatin], for which the IC50 in the experiment on breast cancer cells (ref S2) is 73.5 µM.

Take `N.N.[Cl][Pt][Cl]` [Cisplatin]: the IC50 with breast cancer cells (ref S1) was 12.2 µM.

As for `O=C1[O][Pt]2([NH][C@@H]3CCCC[C@H]3[NH]2)[O]C1=O` [Oxaliplatin], the IC50 in the experiment on breast cancer cells (ref S2) was 21.9 µM.

(Values after article PMC11378026 (RSC Advances, 2024).)
